The source made the active and inactive calls. The calls are words filed in the database; no cut-off is given here.
Columns and labels:
Red blood cell [1] = experiment: Binding affinity to Hemoglobin in sickle cell RBCs from blood isolated from patient with homozygous SS assessed as increase in hemoglobin modification at 1 mM under hypoxic conditions incubated for 2 hrs […]; assay type: tissue-based; settings: Homo sapiens
Method in brief: (§1)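 SS blood, hematocrit 20%, incubated under air with compound (0.5, 1, 2 mM) at 37 °C for 1 h, then hypoxic (2.5% O2/97.5% N2) at 37 °C for 2 h. Cells are washed and hemolyzed. Lysate is run on weak cation-exchange HPLC to quantify Hb adduct (modified Hb). Three biological replicates, mean ± SD.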

Red blood cell [2] = experiment: Binding affinity to Hemoglobin in sickle cell RBCs from blood isolated from patient with homozygous SS assessed as increase in hemoglobin modification at 2 mM under hypoxic conditions incubated for 2 hrs […]; assay type: tissue-based; settings: Homo sapiens; method in brief: as §1
Red blood cell [3] = experiment: Binding affinity to Hemoglobin in sickle cell RBCs from blood isolated from patient with homozygous SS assessed as increase in hemoglobin modification under hypoxic conditions incubated for 2 hrs […]; assay type: tissue-based; settings: Homo sapiens; method in brief: as §1
Red blood cell [4] = experiment: Binding affinity to Hemoglobin in sickle cell RBCs from blood isolated from patient with homozygous SS assessed as increase in Hb affinity for oxygen under hypoxic conditions incubated for 2 hrs by oxygen equilibrium curve study; assay type: tissue-based; settings: Homo sapiens
Method in brief: (§2)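 SS blood, hematocrit 20%, incubated under air with compound (0.5, 1, 2 mM) at 37 °C for 1 h, then hypoxic (2.5% O2/97.5% N2) at 37 °C for 2 h. Cells are washed in PBS and hemolyzed hypotonically. Lysate in 0.1 M potassium phosphate pH 7.0 is run by Hemox analysis for P50. ΔP50 is given as percent of DMSO control. Three biological replicates, mean ± SD.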

[5] = Inhibition of sickling in sickle cell RBCs from blood isolated from patient with homozygous SS at 2 mM under hypoxic conditions incubated for 2 hrs; assay type: functional; settings: Homo sapiens, Erythrocyte
Method in brief: (§3)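 SS blood, hematocrit 20%, preincubated under air with compound (0.5, 1, 2 mM) for 1 h at 37 °C, then 2 h hypoxia (2.5% O2/97.5% N2) at 37 °C. Aliquots are fixed in 2% glutaraldehyde without air exposure. Cell morphology is scored from bright-field images at 40×. Three biological replicates, mean ± SD.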

Erythrocyte = experiment: Inhibition of sickling in sickle cell RBCs from blood isolated from patient with homozygous SS under hypoxic conditions incubated for 2 hrs; assay type: functional, tissue-based; settings: Homo sapiens; method in brief: as §3
Homo sapiens [6] = organism: Homo sapiens; experiment: Binding affinity to Hemoglobin in normal human whole blood assessed as increase in Hb affinity for oxygen at 2 mM by oxygen equilibrium curve study; assay type: tissue-based
Method in brief: (§4)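 Normal human whole blood, hematocrit 30%, incubated with or without compound in DMSO (0.5, 1.0 or 2.0 mM; 2 mM for the time course) at 37 °C. The blood is tonometered about 7 min at 37 °C against gas with 0.804, 2.935 and 5.528% O2 (6, 20, 40 mmHg). sO2 and pO2 are read on a blood gas analyzer. ΔP50% is taken relative to no compound. Time course sampled at 1, 2, 4, 8, 12, 24 h.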

Homo sapiens [7] = organism: Homo sapiens; experiment: Binding affinity to Hemoglobin in normal human whole blood assessed as increase in Hb affinity for oxygen incubated for 1.5 hrs by oxygen equilibrium curve study; assay type: tissue-based; method in brief: as §4
[8] = Induction of in-vivo hemoglobin-O2 affinity shifts in C57BL/6 mouse at 150 mg/kg, ip dosed as single administration measured after 6 hrs by oxygen equilibrium curve study; assay type: functional
Method in brief: (§5)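 C57BL/6 mice (3 male, 3 female) receive a single intraperitoneal dose of 150 mg/kg. Blood is drawn by submandibular bleeding before dosing and at 1, 3 and 6 h, then hemolyzed. Hb modification and Hb-O2 affinity shift are measured; n = 6.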

Mus musculus [9] = experiment: Induction of in-vivo hemoglobin-O2 affinity shifts in C57BL/6 mouse at 150 mg/kg, ip dosed as single administration measured after 3 to 6 hrs by oxygen equilibrium curve study; assay type: functional, organism-based; settings: time 3-6 hrs, TDE = time-dependent effect; method in brief: as §5
Mus musculus [10] = experiment: Induction of in-vivo modification of intracellular hemoglobin in C57BL/6 mouse at 150 mg/kg, ip dosed as single administration measured after 1 to 6 hrs by cation-exchange HPLC analysis; assay type: functional, organism-based; settings: time 1-6 hrs, TDE = time-dependent effect; method in brief: as §5
[11] = Stability in human whole blood assessed as parent compound level at 1 mM incubated for 24 hrs by reversed-phase HPLC analysis; assay type: ADME, tissue-based; settings: read-out: Stabilty
Method in brief: (§6)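 Normal whole blood, hematocrit 30%, incubated with or without compound at 0.5 or 1 mM at 37 °C. Aliquots taken at 0, 4, 8, 24 h are deproteinized with 0.1 M formic acid in acetonitrile at 60–65 °C for 30 min, centrifuged and filtered. Reversed-phase C18 HPLC uses a 0.1% formic acid water/acetonitrile gradient, detection at 261 nm. Parent and carboxylic acid analogue are quantified; the acid serves as reference.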

[12] = Stability in human whole blood assessed as parent compound level at 0.5 mM incubated for 24 hrs by reversed-phase HPLC analysis; assay type: ADME, tissue-based; settings: read-out: Stabilty; method in brief: as §6
[13] = Drug metabolism in human whole blood assessed as carboxylic acid analogue formation at 0.5 to 1 mM incubated up to 24 hrs by reversed-phase HPLC analysis; assay type: ADME, tissue-based; settings: 1000 µM, dose 0.5-1 mM; method in brief: as §6
Red blood cell [14] = experiment: Binding affinity to Hemoglobin in sickle cell RBCs from blood isolated from patient with homozygous SS assessed as increase in Hb affinity shift for oxygen at 2 mM under hypoxic conditions incubated for 2 hrs by oxygen equilibrium curve study; assay type: tissue-based; settings: Homo sapiens; method in brief: as §2
Red blood cell [15] = experiment: Binding affinity to Hemoglobin in sickle cell RBCs from blood isolated from patient with homozygous SS assessed as increase in Hb affinity shift for oxygen at 1 mM under hypoxic conditions incubated for 2 hrs by oxygen equilibrium curve study; assay type: tissue-based; settings: Homo sapiens; method in brief: as §2
Red blood cell [16] = experiment: Binding affinity to Hemoglobin in sickle cell RBCs from blood isolated from patient with homozygous SS assessed as increase in hemoglobin modification at 0.5 mM under hypoxic conditions incubated for 2 hrs […]; assay type: tissue-based; settings: Homo sapiens; method in brief: as §1
[17] = Inhibition of sickling in sickle cell RBCs from blood isolated from patient with homozygous SS at 1 mM under hypoxic conditions incubated for 2 hrs; assay type: functional; settings: Homo sapiens, Erythrocyte; method in brief: as §3
[18] = Inhibition of sickling in sickle cell RBCs from blood isolated from patient with homozygous SS at 0.5 mM under hypoxic conditions incubated for 2 hrs; assay type: functional; settings: Homo sapiens, Erythrocyte; method in brief: as §3
Red blood cell [19] = experiment: Binding affinity to Hemoglobin in sickle cell RBCs from blood isolated from patient with homozygous SS assessed as increase in Hb affinity shift for oxygen at 0.5 mM under hypoxic conditions incubated for 2 hrs by oxygen equilibrium curve study; assay type: tissue-based; settings: Homo sapiens; method in brief: as §2
[20] = Induction of in-vivo modification of intracellular hemoglobin in C57BL/6 mouse at 150 mg/kg, ip dosed as single administration measured after 6 hrs by cation-exchange HPLC analysis

Row | Structure (SMILES) | Activity (Red blood cell [1]) [%] | Activity (Red blood cell [2]) [%] | Activity (Red blood cell [3]) | Activity (Red blood cell [4]) | inhibition at 2000 µM [5] [%] | inhibition (Erythrocyte) | Activity (Homo sapiens [6]; TDE = time-dependent effect) | Activity (Homo sapiens [7]) | Activity (Homo sapiens [6]) | Activity (Red blood cell [14]) [%] | Activity (Red blood cell [15]) [%] | Activity (Red blood cell [16]) [%] | inhibition at 1000 µM [17] [%] | inhibition at 500 µM [18] [%] | Activity (Red blood cell [19]) [%] | further results
1 | COC(=O)c1cncc(COc2ccc(OC)cc2C=O)c1 | 60 | < 100 | Dose-dependent effect | Dose-dependent effect | > 90 | Dose-dependent effect | Tde | Dose-dependent effect |  |  |  |  |  |  |  | 
2 | COC(=O)c1ccc(COc2ccc(OC)cc2C=O)nc1 |  |  |  |  |  |  |  | inactive | inactive |  |  |  |  |  |  | 
3 | COC(=O)c1cccc(COc2cccc(O)c2C=O)n1 | 81.1 | 100 | Dose-dependent effect | Dose-dependent effect | 93.2 | Dose-dependent effect |  | inactive | inactive | 48.6 | 29.2 | 29.2 | 54.2 | 7.6 | 5.4 | Activity [8]: 5.5%; Activity (Mus musculus [9]): Tde; Activity (Mus musculus [10]): Tde; remaining at 24 h, 1000 µM [11]: 83%; remaining at 24 h, 500 µM [12]: 89%; Drug metabolism [13]: Metabolite_Detected; Activity [20]: 9.6%
4 | COC(=O)c1ccnc(COc2cccc(O)c2C=O)c1 | > 80 | < 100 | Dose-dependent effect | Dose-dependent effect | > 90 | Dose-dependent effect | Tde | Dose-dependent effect |  |  |  |  |  |  |  | 
5 | COC(=O)c1cncc(COc2cccc(O)c2C=O)c1 | 60 | < 100 | Dose-dependent effect | Dose-dependent effect | > 90 | Dose-dependent effect |  |  |  |  |  |  |  |  |  | 
6 | COC(=O)c1cccnc1COc1cccc(O)c1C=O | 64.4 | 90.8 | Dose-dependent effect | Dose-dependent effect | 98.8 | Dose-dependent effect | Tde | Dose-dependent effect |  | 39.6 | 18.8 | 46 | 70.6 | 43.3 | 12.2 | Activity [8]: 14.5%; Activity (Mus musculus [9]): Tde; Activity (Mus musculus [10]): Tde; remaining at 24 h, 1000 µM [11]: 78%; remaining at 24 h, 500 µM [12]: 81%; Drug metabolism [13]: Metabolite_Detected; Activity [20]: 16.9%
7 | COC(=O)c1ncccc1COc1cccc(O)c1C=O |  |  | Dose-dependent effect | Dose-dependent effect | > 90 | Dose-dependent effect |  | inactive | inactive |  |  |  |  |  |  | 
8 | COC(=O)c1ccc(COc2cccc(O)c2C=O)nc1 |  |  |  |  |  |  |  | inactive | inactive |  |  |  |  |  |  | 
9 | COC(=O)c1ccc(COc2cccc(O)c2C=O)cn1 | 92.5 | 100 | Dose-dependent effect | Dose-dependent effect | 98.9 | Dose-dependent effect | Tde | Dose-dependent effect |  | 60.1 | 44.2 | 47.8 | 90.7 | 39.5 | 16.3 | 
10 | COC(=O)c1cccnc1COc1ccc(OC)cc1C=O | 49.9 | 67.5 | Dose-dependent effect | Dose-dependent effect | 99 | Dose-dependent effect | Tde | Dose-dependent effect |  | 21.3 | 12.8 | 32.1 | 71.7 | 41.8 | 5.9 | 
11 | COc1ccc(OCc2cccc(CO)n2)c(C=O)c1 | 60 | 80 | Dose-dependent effect | Dose-dependent effect | > 90 | Dose-dependent effect |  |  |  |  |  |  | 47 | 26 |  | Activity [8]: 1%; Activity (Mus musculus [9]): Tde; Activity (Mus musculus [10]): Tde; Activity [20]: 1.5%
12 | COC(=O)c1ncccc1COc1ccc(OC)cc1C=O | 62.3 | 79.2 | Dose-dependent effect | Dose-dependent effect | 99.1 | Dose-dependent effect |  | inactive | inactive | 25.4 | 13.9 | 30.2 | 97.7 | 37.6 | 4.4 | 
13 | COC(=O)c1cccc(COc2ccc(OC)cc2C=O)n1 | 41.7 | 63.8 | Dose-dependent effect | Dose-dependent effect | 88 | Dose-dependent effect |  | inactive | inactive | 37.1 | 20.1 | 20.9 | 48.2 | 17.5 | 4.8 | 
14 | CC(C)n1nccc1-c1ncccc1COc1cccc(O)c1C=O [VOXELOTOR] | 100 |  |  |  |  |  |  |  |  |  | 80 | 55 | 98 | 56 | 41 | 
15 | COC(=O)c1ccc(COc2ccc(OC)cc2C=O)cn1 | 64 | 81.3 | Dose-dependent effect | Dose-dependent effect | 96.5 | Dose-dependent effect | Tde | Dose-dependent effect |  | 32.3 | 19.5 | 36.1 | 81.6 | 29.1 | 9.9 | 

Source: ChEMBL document CHEMBL4673298, “Exploration of Structure-Activity Relationship of Aromatic Aldehydes Bearing Pyridinylmethoxy-Methyl Esters as Novel Antisickling Agents” (J Med Chem, 2020)
